Broadly, the CC50 is the concentration giving 50% cytotoxicity. Low values mean harm at low concentration, high ones better tolerance by the cells. One may read the EC50 as the concentration that produces a half-maximal response.

This note sets out measurements from ChEMBL document CHEMBL2439964, “Identification of a series of 1,3,4-trisubstituted pyrazoles as novel hepatitis C virus entry inhibitors” (Bioorg Med Chem Lett, 2013).

Data set [1] can be described thus: Cytotoxicity against human HuH7 cells. Type of data set: cell-based, Huh-7. The method, boiled down:
(§1)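 Naïve Huh-7 cells in 384-well plates were given serially diluted compound, then infected with cell culture-derived HCV (HCVcc) at MOI 1. Live cells were analysed 72 h post-infection. EC50 came from 10-point dose-response in duplicate with quadruplicate measurements, or 5-point in duplicate for one series. CC50 came from automated per-well cell counts. SI = CC50/EC50.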

Data set [2] deals with Hepatitis C virus. The data set can be described thus: Antiviral activity against cell culture derived HCV infected in human HuH7 cells assessed as inhibition of viral replication after 72 hrs. Type of data set: functional, organism-based, Hepacivirus hominis. The conditions noted are these: Huh-7, 72 h. The method, boiled down: as §1
Data set [3] is described as follows: Selectivity index, ratio of CC50 for human HuH7 cells to EC50 for cell culture derived HCV. More on the design: species or system Huh-7. A digest of the protocol: as §1

Consider `Cc1ccccc1-c1nn(-c2ccc(F)cc2F)cc1CN1CCN(c2ccccc2)CC1`, for which, in data set [1], the CC50 is more than 20 µM. In addition, the EC50 in data set [2] is more than 20 µM.
As to `Cc1ccccc1-c1nn(-c2ccc(F)cc2F)cc1CNC1CCN(S(C)(=O)=O)CC1`, in data set [1], the CC50 is more than 20 µM. In data set [2], the EC50 was more than 20 µM.
Regarding `Cc1ccccc1-c1nn(Cc2ccc(F)cc2)cc1CNCCN1CCN(C)CC1`, the “Ratio CC50/EC50” value in data set [3] is recorded as more than 2. Besides, the CC50 in data set [1] was more than 20 µM. Also, in data set [2], the EC50 came out at 10 µM.
On the same counts, the results for `CCCN1CCC(CNCc2cn(-c3ccc(C(F)(F)F)cc3)nc2-c2ccc(Cl)cc2)CC1` are 6.7, 1.9 µM and 0.29 µM.
In data set [1], `CN1CCN(CCNCc2cc(-c3ccccc3)nn2-c2ccc(F)cc2)CC1` gave a CC50 of more than 20 µM. Also, the concentration for a half-maximal effect (EC50) in data set [2] is 13 µM.
Consider `CSc1ccc(-n2cc(CNCCN3CCN(C)CC3)c(-c3ccccc3C)n2)cc1`, for which the “Ratio CC50/EC50” value in data set [3] is given as 25. Moreover, it took 17 µM to reach half-maximal cytotoxicity in data set [1] (CC50). Besides, the EC50 in data set [2] is 0.67 µM.
The like results for `CN1CCN(CCNCc2cn(-c3ccc(F)cc3F)nc2-c2ccccc2Cl)CC1` were, in that order, more than 6.1, more than 20 µM and 3.3 µM.
On the same counts, the results for `CN1CCN(CCNCc2cn(-c3ccc(F)cc3F)nc2C2CCCCC2)CC1` are more than 17, more than 20 µM and 1.2 µM.
The like results for `COCCN1CCC(CNCc2cn(-c3ccc(F)cc3F)nc2-c2ccccc2C)CC1` were, in that order, more than 6.7, more than 20 µM and 3 µM.
Consider `COc1ccc(-n2cc(CNCCN3CCN(C)CC3)c(-c3ccccc3C)n2)cc1`, for which the “Ratio CC50/EC50” value in data set [3] is more than 7.1. The same molecule gave a CC50 in data set [1] of more than 20 µM. The 50% effective concentration (EC50) in data set [2] turned out to be 2.8 µM.
In data set [1], `Cc1ccccc1-c1nn(-c2ccc(F)cc2F)cc1CNCCN1CCOCC1` came in with a CC50 of more than 20 µM. The EC50 in data set [2] was more than 20 µM.
`Cc1ccccc1-c1nn(-c2ccc(F)cc2F)cc1CNCCCCO` showed a cytotoxic concentration (CC50) in data set [1] of more than 20 µM. The EC50 in data set [2] was more than 20 µM.
As for `Cc1ccccc1-c1nn(-c2ccc(OC(F)(F)F)cc2)cc1CNCCN1CCN(C)CC1`, the “Ratio CC50/EC50” value in data set [3] turned out to be 19. The molecule further returned a 50% cytotoxic concentration (CC50) in data set [1] of 17 µM. Moreover, the EC50 in data set [2] worked out at 0.9 µM.
The like results for `CN1CCN(CCCNCc2cn(-c3ccc(C(F)(F)F)cc3)nc2-c2ccc(Cl)cc2)CC1` were, in that order, 6.9, 2.5 µM and 0.36 µM.
On the same counts, the results for `CN1CCN(CCCNCc2cn(-c3ccc([N+](=O)[O-])cc3)nc2-c2ccc(Cl)cc2)CC1` are 28, 3.7 µM and 0.13 µM.
`Cc1cccc(-c2nn(-c3ccc(F)cc3F)cc2CNCCN2CCN(C)CC2)c1`: the “Ratio CC50/EC50” value in data set [3] is more than 12. This molecule also returned a CC50 in data set [1] of more than 20 µM. Besides, the EC50 in data set [2] was found to be 1.7 µM.
The like results for `CCCN1CCC(CNCc2cn(-c3ccc(C(F)(F)F)cc3)nc2-c2ccc(OC(F)(F)F)cc2)CC1` were, in that order, 5.3, 2.2 µM and 0.41 µM.
For `Cc1ccccc1-c1nn(-c2ccc(F)cc2)cc1CNCCN1CCN(C)CC1`, the “Ratio CC50/EC50” value in data set [3] is given as more than 5.4. For the same molecule, in data set [1], the CC50 was more than 20 µM. Moreover, the EC50 in data set [2] was found to be 3.7 µM.
The like results for `CN1CCN(CCNCc2cn(-c3ccc(F)cc3F)nc2-c2ccc(C(F)(F)F)cc2)CC1` were, in that order, 37, 20 µM and 0.54 µM.
As for `Cc1ccccc1-c1nn(-c2cccc(C(F)(F)F)c2)cc1CNCCN1CCN(C)CC1`, the “Ratio CC50/EC50” value in data set [3] was 20. The same molecule yielded a CC50 in data set [1] of 18 µM. Further, the EC50 in data set [2] came to 0.91 µM.
On the same counts, the results for `CN1CCN(CCCNCc2cn(-c3ccc(C(F)(F)F)cc3)nc2-c2ccc(OC(F)(F)F)cc2)CC1` are 3.1, 2.3 µM and 0.75 µM.
The like results for `CCCCCNCc1cn(-c2ccc(F)cc2F)nc1-c1ccccc1C` were, in that order, 1, 17 µM and 18 µM.
On the same counts, the results for `CN1CCN(CCCNCc2cn(-c3ccc(C(F)(F)F)cc3)nc2-c2ccc(C(F)(F)F)cc2)CC1` are 5.3, 2 µM and 0.38 µM.
The molecule `CCOC(=O)Cn1cc(CNCCN2CCN(C)CC2)c(-c2ccccc2C)n1` yielded a CC50 in data set [1] of more than 20 µM. The EC50 in data set [2] was more than 20 µM.
`CN1CCN(CCNCc2cn(-c3ccc(F)cc3F)nc2-c2ccc(S(=O)(=O)N(C)C)cc2)CC1`: in data set [3], the “Ratio CC50/EC50” value was more than 11. In data set [1], this molecule came in with a CC50 of more than 20 µM. Also, the EC50 in data set [2] was found to be 1.8 µM.
On to `CN1CCN(CCNCc2cn(-c3ccc(F)cc3F)nc2-c2cccc(Cl)c2)CC1`, for which, in data set [3], the “Ratio CC50/EC50” value was determined as 26. This molecule also had a CC50 in data set [1] of 15 µM. Further, the EC50 in data set [2] amounted to 0.58 µM.
For `Cc1ccccc1CNc1nn(-c2ccc(F)cc2F)cc1CNCCN1CCN(C)CC1`, the “Ratio CC50/EC50” value in data set [3] is more than 4.7. This molecule returned a CC50 in data set [1] of more than 20 µM. In addition, the EC50 in data set [2] amounted to 4.3 µM.
In data set [1], `CN1CCN(CCNC(=O)c2cn(-c3ccc(F)cc3F)nc2-c2ccccc2Cl)CC1` registered a CC50 of more than 20 µM. The concentration giving a half-maximal response (EC50) in data set [2] is more than 20 µM.
For the molecule `CN1CCN(CCNCc2cn(-c3ccc(F)cc3F)nc2-c2cccc(N(C)C)c2)CC1`, the “Ratio CC50/EC50” value in data set [3] is more than 6.3. In addition, the CC50 in data set [1] was more than 20 µM. Moreover, in data set [2], the EC50 is 3.2 µM.
The like results for `Cc1ccccc1-c1nn(-c2ccc(F)c(F)c2)cc1CNCCN1CCN(C)CC1` were, in that order, more than 7.7, more than 20 µM and 2.6 µM.
On the same counts, the results for `CCCN1CCC(CNCc2cn(-c3ccc(C(F)(F)F)cc3)nc2-c2ccc(C(F)(F)F)cc2)CC1` are 3.6, 1.2 µM and 0.33 µM.
Regarding `CCCN1CCC(CNCc2cn(-c3ccc([N+](=O)[O-])cc3)nc2-c2ccc(OC(F)(F)F)cc2)CC1`, the “Ratio CC50/EC50” value in data set [3] turned out to be 30. In data set [1], this molecule showed a CC50 of 18 µM. For the same molecule, the EC50 in data set [2] was found to be 0.6 µM.
For `Cc1ccc(-n2cc(CNCCN3CCN(C)CC3)c(-c3ccccc3C)n2)c(C)c1`, the “Ratio CC50/EC50” value in data set [3] is more than 8.3. In data set [1], this molecule came in with a CC50 of more than 20 µM. Moreover, in data set [2], the EC50 turned out to be 2.4 µM.
The like results for `Cc1ccccc1-c1nn(-c2ccc(F)cc2F)cc1CNCCCN1CCN(C)CC1` were, in that order, more than 9, more than 20 µM and 2.2 µM.
The like results for `CCCN1CCC(CNCc2cn(-c3ccc([N+](=O)[O-])cc3)nc2-c2ccc(Cl)cc2)CC1` were, in that order, 37, 11 µM and 0.3 µM.
On the same counts, the results for `COC(=O)c1ccc(-c2nn(-c3ccc(F)cc3F)cc2CNCCN2CCN(C)CC2)cc1` are more than 5.3, more than 20 µM and 3.8 µM.
Take `Cc1ccccc1-c1nn(-c2ccc(N)cc2)cc1CNCCN1CCN(C)CC1`: in data set [3], the “Ratio CC50/EC50” value is recorded as more than 2. Further, in data set [1], the CC50 is more than 20 µM. For the same molecule, the EC50 in data set [2] turned out to be 10 µM.
On the same counts, the results for `CN1CCN(CCNCc2cn(-c3ccc([N+](=O)[O-])cc3)nc2-c2ccc(OC(F)(F)F)cc2)CC1` are 11, 4.4 µM and 0.4 µM.
The like results for `Cc1ccccc1-c1nn(-c2ccc([N+](=O)[O-])cc2)cc1CNCCN1CCN(C)CC1` were, in that order, more than 41, more than 20 µM and 0.49 µM.
On the same counts, the results for `Cc1ccc(-c2nn(-c3ccc(F)cc3F)cc2CNCCN2CCN(C)CC2)cc1` are more than 25, more than 20 µM and 0.81 µM.
Turning to `CN1CCN(CCNCc2cn(-c3ccc(F)cc3F)nc2-c2ccc(OC(F)(F)F)cc2)CC1`, in data set [3], the “Ratio CC50/EC50” value stood at 50. In data set [1], this molecule showed a CC50 of 18 µM. Besides, in data set [2], the EC50 is 0.36 µM.
With `CN1CCN(CCNCc2cn(-c3ccc(F)cc3F)nc2Cc2ccccc2)CC1`, the “Ratio CC50/EC50” value in data set [3] is more than 1.3. This molecule also showed a CC50 in data set [1] of more than 20 µM. Moreover, in data set [2], the EC50 was found to be 16 µM.
On the same counts, the results for `CN1CCN(CCNCc2cn(-c3ccc([N+](=O)[O-])cc3)nc2-c2ccc(Cl)cc2)CC1` are 17, 5 µM and 0.29 µM.
The like results for `CN1CCN(CCCNCc2cn(-c3ccc([N+](=O)[O-])cc3)nc2-c2ccc(C(F)(F)F)cc2)CC1` were, in that order, 41, 4.9 µM and 0.12 µM.
On the same counts, the results for `Cc1ccccc1-c1nn(Cc2ccccc2)cc1CNCCN1CCN(C)CC1` are more than 2.3, more than 20 µM and 7.5 µM.
As for `COc1ccc(-c2nn(-c3ccc(F)cc3F)cc2CNCCN2CCN(C)CC2)cc1`, the “Ratio CC50/EC50” value in data set [3] is recorded as more than 9.5. Moreover, the CC50 in data set [1] is more than 20 µM. In addition, in data set [2], the EC50 was 2.1 µM.
On the same counts, the results for `CN1CCN(CCNCc2cn(-c3ccc(F)cc3F)nc2-c2ccccc2)CC1` are more than 13, more than 20 µM and 1.6 µM.
Molecule `Cc1c(CNCCN2CCN(C)CC2)c(-c2ccccc2)nn1-c1ccc(F)cc1` registered a CC50 in data set [1] of more than 20 µM. The EC50 in data set [2] was found to be 8.5 µM.
In turn, `Cc1ccccc1-c1nn(-c2ccc(F)cc2F)cc1CNCc1ccncc1` showed a CC50 in data set [1] of more than 20 µM. The EC50 in data set [2] is more than 20 µM.
The molecule `Cc1ccccc1-c1nn(-c2ccc(F)cc2F)cc1CN1CCN(C(C)C)CC1` showed a CC50 in data set [1] of more than 20 µM. Moreover, the EC50 in data set [2] is more than 20 µM.
As to `Cc1ccccc1-c1nn(-c2ccc(F)cc2F)cc1CNCCN(C)C`, the CC50 in data set [1] was more than 20 µM. For the same molecule, in data set [2], the EC50 was more than 20 µM.
As for `Cc1ccccc1-c1nn(C(C)C)cc1CNCCN1CCN(C)CC1`, the CC50 in data set [1] was more than 20 µM. For the same molecule, the EC50 in data set [2] was more than 20 µM.
